Data set [1] is described as follows: Cytotoxicity against mouse RAW264.7 cells assessed as cell viability. The data set is classed as cell-based. The note with it: read-out: Activity. Also noted: concentration or dose not given beside the values.
A further data set concerns RAW264.7. Kind of data set: Antiinflammatory activity in mouse RAW264.7 cells assessed as inhibition of NO production preincubated for 1 hr followed by LPS stimulation measured after 24 hrs by Griess reagent based assay. The class given is functional, cell-based. The conditions noted are these: for pIC50: Mus musculus, RAW264.7, read-out: IC50; for IC50: raw264.7. The gist of the method:
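RAW 264.7 macrophages kept at 37 °C under 5% CO2. Cells were exposed to compound for 1 h, then stimulated with LPS at 1.0 μg/mL. After 24 h, nitrite/NO in the medium was read with Griess reagent.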

SMILES strings stand for the structures. pIC50: −log10 of the molar value.

One may read the pIC50 as the negative decadic logarithm of the IC50, by convention in mol/L. With `CC1(C)[C@@H](O)CC[C@]2(C)[C@H]3CC=C4[C@@H]5C[C@@](C)(CO)CC[C@]5(C)CC[C@@]4(C)[C@]3(C)CC[C@@H]12`, in data set [1], the viability came out at 102%. Also, in the data set on RAW264.7, the pIC50 was 4.32.
For `CC1(C)[C@@H](O)CC[C@]2(C)[C@H]3C(=O)C=C4[C@@H]5C[C@@](C)(CO)CC[C@]5(C)CC[C@@]4(C)[C@]3(C)CC[C@@H]12`, in that order: 56.6% and 4.30.
Take `CC1(C)C(=O)CC[C@]2(C)[C@H]3CC=C4[C@@H]5C[C@@](C)(CO)CC[C@]5(C)CC[C@@]4(C)[C@]3(C)CC[C@@H]12`: in data set [1], the viability is 110%. In addition, in the data set on RAW264.7, the pIC50 was 4.42.
For `O=c1c(O)c(-c2ccc(O)c(O)c2)oc2cc(O)cc(O)c12` [QUERCETIN], in that order: 106% and 5.34.
On to `CC1(C)[C@@H](O)CC[C@]2(C)[C@H]3CC=C4[C@@H]5C[C@@](C)(C(=O)O)CC[C@]5(C)CC[C@@]4(CO)[C@]3(C)[C@@H](O)C[C@@H]12`, for which the viability in data set [1] is 114%. The IC50 entry with RAW264.7 was “Not Active”.
Regarding `CC1(C)[C@@H](O)CC[C@]2(C)[C@H]3CC=C4[C@@H]5[C@H](O)[C@@](C)(CO)CC[C@]5(C)C[C@H](O)[C@@]4(C)[C@]3(C)[C@@H](O)C[C@@H]12`, the viability in data set [1] came to 125%. Moreover, the pIC50 in the data set on RAW264.7 is 6.19.
Take `CC1(C)[C@@H](O[C@@H]2O[C@H](CO)[C@@H](O)[C@H](O)[C@H]2O)CC[C@]2(C)[C@H]3C(=O)C=C4[C@@H]5C[C@@](C)(CO)CC[C@]5(C)CC[C@@]4(C)[C@]3(C)CC[C@@H]12`: the viability in data set [1] was determined as 1.22%. In addition, the IC50 entry in the data set on RAW264.7 was “Not Active”.
For `CC1(C)CC[C@]2(C(=O)O)CC[C@]3(C)C(=CC(=O)[C@@H]4[C@@]5(C)CC[C@H](O)C(C)(C)[C@@H]5CC[C@]43C)[C@@H]2C1` the same measures were 111% and “Not Active”.
For the compound `CC1(C)[C@@H](O)CC[C@]2(C)[C@H]3CC=C4[C@@H]5C[C@@](C)(C(=O)O)CC[C@]5(C)CC[C@@]4(C)[C@]3(C)CC[C@@H]12`, in data set [1], the viability is 83.4%. The pIC50 with RAW264.7 is 4.59.
Regarding `CC1(C)[C@@H](O[C@@H]2O[C@H](CO)[C@@H](O)[C@H](O)[C@H]2O)CC[C@]2(C)[C@H]3C(=O)C=C4[C@@H]5C[C@@](C)(C=O)CC[C@]5(C)CC[C@@]4(C)[C@]3(C)CC[C@@H]12`, the viability in data set [1] was found to be 7.33%. The IC50 entry in the data set with RAW264.7 is “Not Active”.
On to `CC1(C)[C@@H](O)CC[C@]2(C)[C@H]3C(=O)C=C4[C@@H]5C[C@@](C)(C=O)CC[C@]5(C)CC[C@@]4(C)[C@]3(C)CC[C@@H]12`, for which, in data set [1], the viability worked out at 89.6%. Further, the pIC50 in the data set with RAW264.7 is 4.33.
For `CC1(C)[C@@H](O)CC[C@]2(C)[C@H]3CC=C4[C@@H]5C[C@@](C)(CO)CC[C@]5(C)C[C@H](O)[C@@]4(CO)[C@]3(C)[C@@H](O)C[C@@H]12` the same measures were 107% and 7.15.
Consider `CC1(C)[C@@H](O)CC[C@]2(C)[C@H]3[C@H](O)C=C4[C@@H]5C[C@@](C)(CO)CC[C@]5(C)C[C@H](O)[C@@]4(C)[C@]3(C)[C@@H](O)C[C@@H]12`, for which the viability in data set [1] was 112%. For the same compound, the IC50 entry in the data set on RAW264.7 was “Not Active”.
With `CC1(C)CC[C@]2(C(=O)O[C@@H]3O[C@H](CO)[C@@H](O)[C@H](O)[C@H]3O)CC[C@]3(C)C(=CC(=O)[C@@H]4[C@@]5(C)CC[C@H](O)C(C)(C)[C@@H]5CC[C@]43C)[C@@H]2C1`, the viability in data set [1] amounted to 82.7%. Further, the pIC50 in the data set with RAW264.7 was 4.96.
As to `CC1(C)[C@@H](O)CC[C@]2(C)C3[C@H](O)C=C4[C@@H]5C[C@@](C)(CO)CC[C@]5(C)CC[C@@]4(C=O)[C@]3(C)[C@@H](O)C[C@@H]12` (stereo not given in full), the viability in data set [1] came out at 130%. In addition, the IC50 result with RAW264.7 is listed as “Not Active”.
With `CC1(C)[C@@H](O)CC[C@]2(C)C3=CC=C4[C@@H]5C[C@@](C)(CO)CC[C@]5(C)C[C@H](O)[C@@]4(CO)[C@]3(C)[C@@H](O)C[C@@H]12`, the viability in data set [1] was 130%. Moreover, the pIC50 in the data set on RAW264.7 is 4.16.
In the case of `CC1(C)[C@@H](O[C@@H]2O[C@H](CO)[C@@H](O)[C@H](O)[C@H]2O)CC[C@]2(C)[C@H]3C(=O)C=C4[C@@H]5C[C@@](C)(C(=O)O[C@@H]6O[C@H](CO)[C@@H](O)[C@H](O)[C@H]6O)CC[C@]5(C)CC[C@@]4(C)[C@]3(C)CC[C@@H]12`, the viability in data set [1] is 121%. Besides, the IC50 entry with RAW264.7 is “Not Active”.
For `CC1(C)[C@@H](O)CC[C@]2(C)[C@H]3CC=C4[C@@H]5C[C@@](C)(CO)CC[C@]5(C)C[C@H](O)[C@@]4(C)[C@]3(C)[C@@H](O)C[C@@H]12`, in that order: 120% and “Not Active”.
For `CC1(C)[C@@H](O)CC[C@]2(C)[C@H]3C(=O)C=C4[C@@H]5C[C@@](C)(C(=O)O)CC[C@]5(C)CC[C@@]4(C)[C@]3(C)CC[C@@H]12` [ENOXOLONE] the same measures were 4.04% and “Not Active”.
As to `CC1(C)[C@@H](O)CC[C@]2(C)[C@H]3C(=O)C=C4[C@@H]5C[C@@](C)(C(=O)O[C@@H]6O[C@H](CO)[C@@H](O)[C@H](O)[C@H]6O)CC[C@]5(C)CC[C@@]4(C)[C@]3(C)CC[C@@H]12`, the viability in data set [1] was 94.8%. In the data set with RAW264.7, the IC50 entry is on record as “Not Active”.

The record behind these values is ChEMBL document CHEMBL4622840, “Microbial transformation of glycyrrhetinic acid derivatives by Bacillus subtilis ATCC 6633 and Bacillus megaterium CGMCC 1.1741” (Bioorg Med Chem, 2020).
